Experimental data published in publication PMC4415995 (Advances in Therapy, 2015).
Read-outs that look alike come from different tables or passages of the source.

Experiments:
[1] = tested on: Japanese patients with T2DM; settings: cited from earlier work
[2] = tested on: Japanese patients with T2DM; assay: Sigmoid E max model regression of change in UGE on plasma luseogliflozin AUC; format: in vivo, human
SGLT1 = settings: SGLT2 vs SGLT1; cited from earlier work
[3] = format: in vivo, human; settings: for AUC / AUC(0-inf) / Cmax / half-life / Tmax: human, plasma, oral; for Cmax: C max
How it was run: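 Oral doses of 0.5–5 mg once daily for 7 days, given with 150 mL water before a standardized ~600 kcal breakfast. Venous blood was drawn pre-dose and 0.25–24 h after dosing on Days 1 and 7, and pre-breakfast on Days 9–11. Urine was pooled at 4 °C over intervals. Samples were stored at −70 °C. Parent and active O-deethyl metabolite were measured by solid-phase extraction and LC–MS/MS with deuterated internal standards. Parameters were non-compartmental; metabolite ratio was AUCτ(M2)/AUCτ(parent).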

In the case of `CCOc1ccc(Cc2cc([C@@H]3S[C@H](CO)[C@@H](O)[C@H](O)[C@H]3O)c(OC)cc2C)cc1` [Luseogliflozin, (1S)-1,5-anhydro-1-[5-(4-ethoxybenzyl)-2-methoxy-4-methylphenyl]-1-thio-D-glucitol], the incidence of hypoglycemia ([1]; 0.5 mg, Phase II, 1/60) is given as 1.7%, the “incidence of AEs related to genital infection” value ([1]; 2.5 mg, Phase III, 1/79) is given as 1.3% and the incidence of hypoglycemia ([1]; 2.5 mg, Phase III, 1/79) is given as 1.3%. The incidence of pollakiuria ([1]; 2.5 mg, Phase III, 2/79) was 2.5%, the “incidence of AEs related to renal function” value ([1]; 2.5 mg, Phase III, 6/79) was 7.6% and the body weight change ([1]; 2.5 mg, over 24 weeks of treatment) was -2.70 kg. The incidence of hypoglycemia ([1]; 5 mg, Phase II, 1/54) was 1.9%, the “episodes of volume depletion” value ([1]; Phase III study) was “no episodes” and the “UGE as share of the maximal UGE value estimated using the E max model” value ([2]; 5 mg OD, after 7 days) was “approximately 85%”. The “E max (maximum change in UGE), estimate (95% CI)” value ([2]; values on Day 1 and 7) was 119 g/day, the “IC50 for SGLT2 lower than IC50 for SGLT1 (selectivity)” value (SGLT1) was 1765 fold and the “Ae0–24” value ([3]; 0.5 mg luseogliflozin OD, Day 1, urine) was 3.76 ± 0.832 % of dose. The “Ae0–24” value ([3]; 0.5 mg luseogliflozin OD, Day 7, urine) was 4.56 ± 1.04 % of dose, the “Ae0–24” value ([3]; 1 mg luseogliflozin OD, Day 1, urine) was 4.06 ± 0.497 % of dose and the “Ae0–24” value ([3]; 1 mg luseogliflozin OD, Day 7, urine) was 4.30 ± 0.875 % of dose. The “Ae0–24” value ([3]; 2.5 mg luseogliflozin OD, Day 1, urine) was 4.51 ± 1.13 % of dose, the “Ae0–24” value ([3]; 2.5 mg luseogliflozin OD, Day 7, urine) was 4.79 ± 1.09 % of dose and the “Ae0–24” value ([3]; 5 mg luseogliflozin OD, Day 1, urine) was 4.11 ± 0.763 % of dose. The “Ae0–24” value ([3]; 5 mg luseogliflozin OD, Day 7, urine) was 4.56 ± 0.617 % of dose, the “accumulation after multiple doses” value ([3]; AUCinf Day 1 vs AUCτ Day 7 comparable) was “does not accumulate” and the “dose proportionality for C max and AUCτ (power model)” value ([3]; Day 7, 0.5-5 mg) was “dose proportionality”. It also gave an AUC ([3]; 0.5 mg) of 179 ± 32.6 ng·h/mL, an AUC(0-inf) ([3]; 0.5 mg) of 171 ± 38.4 ng·h/mL and a Cmax ([3]; 0.5 mg, 0.5 mg luseogliflozin OD, Day 1, plasma) of 21.9 ± 2.88 ng/mL. For the same molecule, the Cmax ([3]; 0.5 mg, 0.5 mg luseogliflozin OD, Day 7, plasma) was 25.6 ± 4.25 ng/mL, the half-life ([3]; 0.5 mg, t 1/2, 0.5 mg luseogliflozin OD, Day 1, plasma) was 9.86 ± 1.57 h and the half-life ([3]; 0.5 mg, t 1/2, 0.5 mg luseogliflozin OD, Day 7, plasma) was 10.5 ± 1.03 h. The Tmax ([3]; 0.5 mg, t max, 0.5 mg luseogliflozin OD, Day 1, plasma) was 0.857 ± 0.556 h, the Tmax ([3]; 0.5 mg, t max, 0.5 mg luseogliflozin OD, Day 7, plasma) was 0.643 ± 0.244 h and the AUC ([3]; 1 mg) was 370 ± 55.5 ng·h/mL. It also gave an AUC(0-inf) ([3]; 1 mg) of 357 ± 53.9 ng·h/mL, a Cmax ([3]; 1 mg, 1 mg luseogliflozin OD, Day 1, plasma) of 43.7 ± 10.8 ng/mL and a Cmax ([3]; 1 mg, 1 mg luseogliflozin OD, Day 7, plasma) of 52.3 ± 10.9 ng/mL. It also gave a half-life ([3]; 1 mg, t 1/2, 1 mg luseogliflozin OD, Day 1, plasma) of 9.61 ± 1.34 h, a half-life ([3]; 1 mg, t 1/2, 1 mg luseogliflozin OD, Day 7, plasma) of 10 ± 1.37 h and a Tmax ([3]; 1 mg, t max, 1 mg luseogliflozin OD, Day 1, plasma) of 0.688 ± 0.259 h. It also gave a Tmax ([3]; 1 mg, t max, 1 mg luseogliflozin OD, Day 7, plasma) of 0.688 ± 0.259 h, an AUC ([3]; 2.5 mg) of 899 ± 148 ng·h/mL and an AUC(0-inf) ([3]; 2.5 mg) of 864 ± 132 ng·h/mL. The Cmax ([3]; 2.5 mg, 2.5 mg luseogliflozin OD, Day 1, plasma) was 119 ± 27 ng/mL, the Cmax ([3]; 2.5 mg, 2.5 mg luseogliflozin OD, Day 7, plasma) was 136 ± 42 ng/mL and the half-life ([3]; 2.5 mg, t 1/2, 2.5 mg luseogliflozin OD, Day 1, plasma) was 9.24 ± 0.928 h. It also gave a half-life ([3]; 2.5 mg, t 1/2, 2.5 mg luseogliflozin OD, Day 7, plasma) of 9.2 ± 0.71 h, a Tmax ([3]; 2.5 mg, t max, 2.5 mg luseogliflozin OD, Day 1, plasma) of 0.625 ± 0.354 h and a Tmax ([3]; 2.5 mg, t max, 2.5 mg luseogliflozin OD, Day 7, plasma) of 1 ± 0.886 h. The AUC ([3]; 5 mg) was 1880 ± 318 ng·h/mL, the AUC(0-inf) ([3]; 5 mg) was 1690 ± 271 ng·h/mL and the Cmax ([3]; 5 mg, 5 mg luseogliflozin OD, Day 1, plasma) was 243 ± 45.7 ng/mL. The half-life ([3]; 5 mg, t 1/2, 5 mg luseogliflozin OD, Day 1, plasma) was 8.96 ± 1.11 h, the half-life ([3]; 5 mg, t 1/2, 5 mg luseogliflozin OD, Day 7, plasma) was 9.54 ± 1.26 h and the Tmax ([3]; 5 mg, t max, 5 mg luseogliflozin OD, Day 1, plasma) was 0.625 ± 0.231 h. The Tmax ([3]; 5 mg, t max, 5 mg luseogliflozin OD, Day 7, plasma) was 0.688 ± 0.259 h, the half-life ([3]; mean t 1/2, all four doses (0.5-5 mg)) was roughly 10 h and the Tmax ([3]; t max (mean), across 0.5-5 mg doses, Days 1 and 7, plasma) was 0.625 to 1 h.
